# High-throughput results (PubChem)
# iPSC survival up – enhancers of human iPSC single-cell survival; hiPSC single-cell survival, ATPlite luminescence; 100% = ROCK inhibitor wells, 0% = DMSO; actives 0.044% (n = 360,000); survival enhancement, % at 20 µM; AID 602274; in the data active = survival enhancement above about 18%;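 also: cells exposed to compounds for 16 hours before the ATP read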
# DAGLB inhibitor – blocks human DAGLB lipase activity; AID 504411; inhibition, % at 5.17 µM; Q8NCG7; HEK293T DAGLB membrane lysate, EnzChek fluorogenic substrate; actives 0.059% (n = 340,000); in the data active = inhibition above about 34%;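 also: 0% = enzyme with vehicle and 100% = wells lacking enzyme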
# Target sequence (Q8NCG7 whole entry, looked up): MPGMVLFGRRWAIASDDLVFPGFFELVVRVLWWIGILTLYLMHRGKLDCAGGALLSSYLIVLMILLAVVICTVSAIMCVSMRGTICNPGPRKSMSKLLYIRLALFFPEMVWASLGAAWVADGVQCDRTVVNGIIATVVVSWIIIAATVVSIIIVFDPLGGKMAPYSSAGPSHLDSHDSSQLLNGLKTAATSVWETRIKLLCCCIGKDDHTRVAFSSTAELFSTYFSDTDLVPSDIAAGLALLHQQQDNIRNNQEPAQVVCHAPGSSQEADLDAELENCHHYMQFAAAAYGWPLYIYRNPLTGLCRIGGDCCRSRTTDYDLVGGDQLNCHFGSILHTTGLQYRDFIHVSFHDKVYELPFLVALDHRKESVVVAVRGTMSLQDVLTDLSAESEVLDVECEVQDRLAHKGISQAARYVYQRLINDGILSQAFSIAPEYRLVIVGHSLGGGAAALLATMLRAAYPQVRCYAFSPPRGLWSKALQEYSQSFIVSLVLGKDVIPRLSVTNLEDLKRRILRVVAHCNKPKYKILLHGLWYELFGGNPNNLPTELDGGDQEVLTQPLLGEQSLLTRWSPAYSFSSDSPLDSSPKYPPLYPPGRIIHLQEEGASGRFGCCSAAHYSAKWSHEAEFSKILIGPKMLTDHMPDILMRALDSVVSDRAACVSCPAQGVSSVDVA
# Cneo AK release – Cryptococcus neoformans lysis via adenylate kinase release; C. neoformans lysis, adenylate kinase release luminescence, 4 h; normalised: neutral wells 0, clomiphene wells 100; lysis activity, % at 15 µM; actives 0.2% (n = 360,000);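 active = mean lysis activity across replicates of at least 80%, whatever share of replicates individually reach that level; inactive = mean lysis activity below 80%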
#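 Assay system: log-phase C. neoformans yeast / Quantity: yeast cell density of 5 × 10^6 cells/mL / Medium: fresh YPD growth medium / Compound: single dose / Timing: static 4 h at 37 °C with compound, 1 h detection / Measured by: adenylate kinase release luminescence / Read-out: lysis from increased AK signal / Benchmarks: Clomiphene as positive lysis control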
# MT1-MMP act inh – inhibitors of human MT1-MMP activation. actives 0.061% (n = 360,000). HT1080 RFP-PRO-GFP cells, GFP/RFP ratio fluorescence, overnight; percent of plate control window, DMSO zero. GFP/RFP ratio change, % at 20 µM. P50281;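 active = GFP/RFP ratio change of at least 30% with cell ATP level not reduced by more than half and red fluorescence within 50% of control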
#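 Material – HT1080 RFP-PRO-GFP cells · Control set – DMSO wells and RFP-L50D-GFP cells · Incubation – overnight cell settling, then overnight compound exposure, 37 °C, 5% CO2 · Compound dosing – single-point 20 µM compound, 1% DMSO · Read-out – GFP/RFP fluorescence ratio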
# SKN-1 block – inhibitors of C. elegans SKN-1 | C. elegans VP596 Pgst-4::GFP/RFP ratio, acrylamide-induced, 24 h | inhibition, % at 21.8 µM | actives 0.49% (n = 360,000) | AID 624304;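 active = interference check ratio from 0.5 to 1.5 plus GFP to RFP signal ratio inhibition reaching or exceeding a fixed threshold, cut at about 30% in these data, passing the limit was not always enough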
# Ecoli rRNA inh – inhibits bacterial ribosomal RNA function over humanized ribosomes; E. coli WT GFP vs humanized-ribosome RFP mutants, fluorescence, 24 h; active compounds read low; DMSO median 0, no signal -100; GFP signal change (wild-type ribosome), % (no concentration beside the values); actives 1.6% (n = 350,000); AID 720706;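 active = significant combined selectivity score with lowered wild-type GFP, culture density cut under 30%, mutant RFP and density less affected; inactive = any of these conditions unmet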
# Active calls of the source: *; · = no result shown. An excerpt weighted towards active compounds, which were near 1.8% of everything screened.
SMILES,iPSC survival up,DAGLB inhibitor,Cneo AK release,MT1-MMP act inh,SKN-1 block,Ecoli rRNA inh
c1ccc2c(CSc3ncnc4nc[nH]c34)cccc2c1,-0.5,-2.2,·,-6.8,13.2,-31.3*
O=C(NCc1cccnc1)c1ccc(COc2ccc3c(c2)CCC3)o1,-1.7,-0.3,2.9,9.9,8.3,-21.1*
Cc1c(C(=O)OCC(=O)N(C)Cc2ccccc2)oc2ccccc12,4.1,-5.5,-0.4,2.7,2.2,-32.1
C[C@H](CO)N1C[C@H](C)[C@H](CN(C)Cc2ccc(-c3ccccc3)cc2)Oc2ccc(NC(=O)C3CC3)cc2CC1=O,·,·,-1.5,·,·,-4.4
Cc1c(N=C2N=C(NC(=O)c3cccs3)c3ccccc32)c(=O)n(-c2ccccc2)n1C,1.2,5.0,·,-151.3,38.7*,-9.3
Cc1ccc(NC(=O)CCC(=O)N/N=C/c2ccc(O)cc2O)cc1,-0.2,0.5,3.5,-1.1,2.8,-12.2*
CNC(=O)C[C@@H]1CC[C@@H]2[C@H](COc3ccc(NC(=O)c4cc(C)on4)cc3C(=O)N2C)O1,·,·,95.8*,·,·,1.1
O=C(Nc1ccc2ncccc2c1)c1cccc(Br)c1,-0.1,0.1,-4.0,8.0,18.4,1.7
Cc1cc(NC(=O)CSCC(=O)N(c2ccc(F)cc2)C(C(=O)NC2CCCCC2)c2ccc(O)c(O)c2)no1 (stereo not drawn),1.0,4.6,-2.5,7.8,-0.6,·
CCN(CC)C(=O)Oc1nnc(SC(C)C)n1-c1ccc(Cl)c(Cl)c1,-0.2,-1.7,1.9,·,1.7,-16.4
O=C(O)c1ccc(S(=O)(=O)c2ccc3c(c2)C(=O)N(c2ccc(O)cc2)C3=O)cc1,0.1,0.7,·,5.2,-12.8,-35.8*
Cc1ccc(OCc2ccc(C(=O)O)o2)c([N+](=O)[O-])c1,1.4,0.9,-6.1,-2.7,3.0,-26.5*
N#CC(C#N)=C(N)/C(C#N)=C/c1cc(O)c(O)c(O)c1,0.3,14.3,-0.8,-17.8,92.9*,0.5
Cc1cccc(C)c1NC(=O)c1cccc(C(=O)Nc2c(C)cccc2C)n1,-0.5,-0.1,7.8,-0.1,9.5,-25.1*
O=C(C[C@@H]1CC[C@@H](NC(=O)Nc2ccccc2F)[C@H](CO)O1)NCc1ccc(-c2ccccc2)cc1,·,·,·,·,·,-0.9
Cc1noc(C)c1S(=O)(=O)Nc1ccc2c(c1)C(=O)N([C@@H](C)CO)C[C@H](C)[C@H](CN(C)Cc1ccncc1)O2,·,·,-3.0,·,·,-5.8
C[C@H](CO)N1C[C@H](C)[C@H](CN(C)S(C)(=O)=O)Oc2cc(C#Cc3ccccc3)ccc2S1(=O)=O,·,·,0.5,·,·,3.7
CC(NCC(=O)Nc1cc(S(=O)(=O)N2CCCCCC2)ccc1Cl)c1ccccc1 (stereo not drawn),2.5,-10.1,0.5,-9.2,-9.4,-23.4*
C[C@H](CO)N1C[C@H](C)[C@H](CN(C)CC2CC2)Oc2ncc(-c3ccc(C#N)cc3)cc2C1=O,·,·,·,·,·,-0.3
CCN(CC)C(=O)Oc1ccc(Br)c2ccccc12,0.1,-8.1,·,-0.9,37.1*,·
Cc1ccc(S(=O)(=O)N[C@@H]2C=C[C@@H](CC(=O)NCc3ccncn3)O[C@H]2CO)cc1,·,·,-6.1,·,·,3.8
C[C@@H]1CN([C@H](C)CO)C(=O)c2cc(NC(=O)Nc3ccccc3)ccc2O[C@@H](C)CCCCO[C@@H]1CN(C)Cc1ccc(Cl)c(Cl)c1,·,·,-11.2,·,·,-4.2
C[C@H](O)C#Cc1cnc2c(c1)C(=O)N([C@H](C)CO)C[C@H](C)[C@H](CN(C)C(=O)CC1CC1)O2,·,·,19.8,·,·,-1.4
CCOc1ccc(NC(=O)CCN2CCN(C)CC2)cc1,-0.3,0.3,0.8,-2.2,36.8*,5.9
CNC(=O)c1ccc(-c2cc3onc(-c4ccccc4)c3c(=O)n2C)cc1,-0.2,1.3,0.2,-7.0,9.5,-27.8*
SMILES,iPSC survival up,DAGLB inhibitor,Cneo AK release,MT1-MMP act inh,SKN-1 block,Ecoli rRNA inh
COc1ccc(/C=c2\s/c(=C\C(=O)C(C)(C)C)[nH]c2=O)cc1O,-0.2,0.6,·,0.8,-0.3,-26.4*
CO[C@@H]1CN(C)C(=O)c2cc(NC(=O)NC3CCCCC3)ccc2OC[C@H](C)N(C)C[C@H]1C,·,·,-58.5,·,·,1.8
CCC(=O)c1ccc(OCC(=O)Nc2nc(C)cs2)cc1,1.0,-1.1,-0.8,2.1,-5.5,-26.9*
C[C@H]1CN([C@@H](C)CO)C(=O)Cc2cc(NC(=O)C3CC3)ccc2O[C@H]1CN(C)Cc1ccc(-c2ccccc2)cc1,·,·,112.0*,·,·,-2.7
COC(=O)c1ccc(Cl)c(NC(=O)c2cccc([N+](=O)[O-])c2C)c1,2.6,-0.5,1.1,3.9,7.6,-0.6
C[C@H]1CCCCO[C@@H](CN(C)C(=O)C2CCCCC2)[C@@H](C)CN([C@@H](C)CO)C(=O)c2cc(N(C)C)ccc2O1,·,·,·,·,·,-3.8
Cn1c(=O)c(Nc2ccc(O)cc2)c2c3c(cccc31)C(=O)c1ccccc1-2,-1.5,43.8*,·,-163.5,-11.6,-12.0
O=C(NCCc1ccc(C(F)(F)F)cc1)C1CCC(=O)N(CCCc2ccccc2)C1 (stereo not drawn),-0.1,-0.9,7.2,2.9,-6.8,-45.7*
C[C@H](CO)N1C[C@H](C)[C@H](CN(C)C(=O)c2ccc(F)cc2)Oc2ncc(-c3ccncc3)cc2C1=O,·,·,3.0,·,·,3.4
Cc1nc2ccccc2c(=O)n1NC(=O)COc1ccccc1,1.9,0.9,0.8,1.3,7.4,10.5
COc1ccc(Cc2nc3ccc(C(=O)NCc4cc(C)no4)cc3o2)cc1OC,-0.5,-1.7,-3.4,3.0,16.1,7.2
Cc1noc(C)c1S(=O)(=O)N(C)C[C@@H]1Oc2ccc(NS(=O)(=O)c3ccc(F)cc3)cc2CC(=O)N([C@H](C)CO)C[C@@H]1C,·,·,·,·,·,-1.5
CCOC(=O)C1CCCN(C(=O)C(C)(C)Oc2ccc(Cl)cc2)C1 (stereo not drawn),0.5,-4.4,·,-0.8,-9.0,-30.5*
COc1ccccc1N1CCN(C(=O)c2oc3ccc(Br)cc3c2C)CC1,-0.9,-15.7,·,-10.9,-0.3,-9.9
CC(Sc1nc(O)c(-c2ccccc2)c(=O)[nH]1)C(=O)Nc1ccc(Cl)cc1 (stereo not drawn),0.0,1.5,·,-0.6,2.4,-23.9*
COC(=O)c1ccc(COc2ccc3c(c2)CCC3)o1,-0.6,-13.0,·,0.2,0.9,-24.2*
O=C(Nc1ccc(F)cc1)N[C@H]1CC[C@H](CCNS(=O)(=O)c2cccc(Cl)c2)O[C@H]1CO,·,·,-1.5,·,·,-7.2
CCSC(=S)c1c(C)[nH]n(-c2ccccc2)c1=O,0.4,0.9,-1.2,4.7,17.1,-43.2*
COc1ccc(/C=C2\CCC/C(=C\C=N\N(C)C)C2=O)cc1,-2.0,3.9,·,0.7,13.5,-19.6*
c1ccc(N=Nc2ccc3cccccc2-3)cc1,0.7,21.4,-4.0,6.0,45.4*,-19.8*
